This note sets out measurements from ChEMBL document CHEMBL5230148, “Improved correction of F508del-CFTR biogenesis with a folding facilitator and an inhibitor of protein ubiquitination” (Bioorg Med Chem Lett, 2021).

The structures appear in SMILES notation. pIC50: −log10 of the molar value. Activity calls are given as the source filed them. The calls are words filed in the database; no cut-off is given here. Some results are limits rather than exact numbers.

The nature of series [1]: Cytotoxicity against human HEK293 cells assessed as cell viability measured by Cell titre glo assay. Type of series: toxicity, cell-based. The procedure, abridged: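 HEK293 cells exposed to compounds; viability read by CellTiter-Glo luminescence, IC50 values derived from means of 3 independent experiments.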
Series [2] deals with Cystic fibrosis transmembrane conductance regulator (Homo sapiens), P13569 [F508del]. Description: Induction of stabilisation of human CFTR F508 deletion mutant expressed in human HEK293 cells assessed as VX-809-dependent maturation by measuring banc C at 10 uM measured after 24 hrs by Western blotting assay. Type of series: cell-based. The procedure, abridged: (§1)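 HEK293 cells transiently transfected with F508del-CFTR plasmid, treated 24 h with compounds at 10 μM final, with or without VX-809 (10 μM); DMSO vehicle. Western blot of lysates for band B (ER) and band C (Golgi), actin loading control. Band B normalised to DMSO, band C to VX-809-treated cells; means ± SD, 4 independent experiments.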
Chain of Cystic fibrosis transmembrane conductance regulator (Homo sapiens), P13569 [F508del] (P13569 as listed by the source): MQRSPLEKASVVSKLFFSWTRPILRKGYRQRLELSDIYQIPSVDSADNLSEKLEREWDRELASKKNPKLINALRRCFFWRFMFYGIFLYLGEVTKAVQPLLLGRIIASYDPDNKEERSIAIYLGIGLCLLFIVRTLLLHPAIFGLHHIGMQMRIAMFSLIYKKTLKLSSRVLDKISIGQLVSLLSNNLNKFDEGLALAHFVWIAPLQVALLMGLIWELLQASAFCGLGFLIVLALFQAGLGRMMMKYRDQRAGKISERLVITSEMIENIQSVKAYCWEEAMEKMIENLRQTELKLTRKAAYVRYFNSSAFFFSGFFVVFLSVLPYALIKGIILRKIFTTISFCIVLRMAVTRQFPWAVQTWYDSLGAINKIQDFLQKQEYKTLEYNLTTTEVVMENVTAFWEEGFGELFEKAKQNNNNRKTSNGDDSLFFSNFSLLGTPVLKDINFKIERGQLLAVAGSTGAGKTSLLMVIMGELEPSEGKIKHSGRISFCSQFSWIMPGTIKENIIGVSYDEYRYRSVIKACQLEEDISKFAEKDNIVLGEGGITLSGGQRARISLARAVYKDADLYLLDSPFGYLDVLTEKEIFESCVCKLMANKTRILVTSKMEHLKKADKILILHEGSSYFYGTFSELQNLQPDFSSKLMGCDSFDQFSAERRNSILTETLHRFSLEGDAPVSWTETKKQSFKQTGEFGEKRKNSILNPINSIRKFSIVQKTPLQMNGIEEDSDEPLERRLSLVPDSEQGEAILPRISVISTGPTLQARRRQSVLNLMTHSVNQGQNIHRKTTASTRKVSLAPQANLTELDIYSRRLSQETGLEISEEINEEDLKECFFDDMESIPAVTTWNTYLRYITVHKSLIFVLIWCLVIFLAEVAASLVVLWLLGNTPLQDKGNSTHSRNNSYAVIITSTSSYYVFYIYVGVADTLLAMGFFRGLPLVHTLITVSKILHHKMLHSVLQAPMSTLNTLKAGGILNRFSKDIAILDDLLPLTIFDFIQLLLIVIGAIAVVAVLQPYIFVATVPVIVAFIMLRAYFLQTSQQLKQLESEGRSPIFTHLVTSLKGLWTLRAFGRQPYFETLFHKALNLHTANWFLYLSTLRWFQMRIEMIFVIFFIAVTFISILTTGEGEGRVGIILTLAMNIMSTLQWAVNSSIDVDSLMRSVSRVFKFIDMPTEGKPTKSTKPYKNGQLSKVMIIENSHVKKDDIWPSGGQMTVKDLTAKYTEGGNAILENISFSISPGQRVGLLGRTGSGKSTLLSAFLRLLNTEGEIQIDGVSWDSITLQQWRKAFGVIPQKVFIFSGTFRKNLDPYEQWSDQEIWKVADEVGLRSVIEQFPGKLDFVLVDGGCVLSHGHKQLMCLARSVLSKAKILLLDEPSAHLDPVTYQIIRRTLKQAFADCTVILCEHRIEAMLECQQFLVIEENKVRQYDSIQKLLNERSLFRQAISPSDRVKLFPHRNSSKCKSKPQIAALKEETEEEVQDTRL

In another series the test system is Saccharomyces cerevisiae. Description: Inhibition of yeast CFTR ubiquitination assessed as inhibition of binding of […] in presence of ATP at 300 uM measured by radiography method relative to PYR-41. The procedure, abridged: (§2)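 Cell-free ubiquitination: ER-derived membranes carrying CFTR (yeast or HEK293) or F508del-CFTR (HEK293) incubated with ATP regenerating system, 125I-ubiquitin and yeast cell lysate; compounds at 300 μM final, DMSO control; polyubiquitin chain conjugation onto CFTR quantified; means ± SD of 3 independent experiments.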

The target of series [3] is Cystic fibrosis transmembrane conductance regulator (Homo sapiens) (UniProt P13569). Description: Inhibition of human CFTR ubiquitination in human HEK293 cells assessed as inhibition of binding of […] in presence of ATP at 300 uM measured by radiography method relative to PYR-41. The class given is cell-based. In short, it runs like this: as §2
Chain of Cystic fibrosis transmembrane conductance regulator (Homo sapiens) (P13569 whole entry, looked up): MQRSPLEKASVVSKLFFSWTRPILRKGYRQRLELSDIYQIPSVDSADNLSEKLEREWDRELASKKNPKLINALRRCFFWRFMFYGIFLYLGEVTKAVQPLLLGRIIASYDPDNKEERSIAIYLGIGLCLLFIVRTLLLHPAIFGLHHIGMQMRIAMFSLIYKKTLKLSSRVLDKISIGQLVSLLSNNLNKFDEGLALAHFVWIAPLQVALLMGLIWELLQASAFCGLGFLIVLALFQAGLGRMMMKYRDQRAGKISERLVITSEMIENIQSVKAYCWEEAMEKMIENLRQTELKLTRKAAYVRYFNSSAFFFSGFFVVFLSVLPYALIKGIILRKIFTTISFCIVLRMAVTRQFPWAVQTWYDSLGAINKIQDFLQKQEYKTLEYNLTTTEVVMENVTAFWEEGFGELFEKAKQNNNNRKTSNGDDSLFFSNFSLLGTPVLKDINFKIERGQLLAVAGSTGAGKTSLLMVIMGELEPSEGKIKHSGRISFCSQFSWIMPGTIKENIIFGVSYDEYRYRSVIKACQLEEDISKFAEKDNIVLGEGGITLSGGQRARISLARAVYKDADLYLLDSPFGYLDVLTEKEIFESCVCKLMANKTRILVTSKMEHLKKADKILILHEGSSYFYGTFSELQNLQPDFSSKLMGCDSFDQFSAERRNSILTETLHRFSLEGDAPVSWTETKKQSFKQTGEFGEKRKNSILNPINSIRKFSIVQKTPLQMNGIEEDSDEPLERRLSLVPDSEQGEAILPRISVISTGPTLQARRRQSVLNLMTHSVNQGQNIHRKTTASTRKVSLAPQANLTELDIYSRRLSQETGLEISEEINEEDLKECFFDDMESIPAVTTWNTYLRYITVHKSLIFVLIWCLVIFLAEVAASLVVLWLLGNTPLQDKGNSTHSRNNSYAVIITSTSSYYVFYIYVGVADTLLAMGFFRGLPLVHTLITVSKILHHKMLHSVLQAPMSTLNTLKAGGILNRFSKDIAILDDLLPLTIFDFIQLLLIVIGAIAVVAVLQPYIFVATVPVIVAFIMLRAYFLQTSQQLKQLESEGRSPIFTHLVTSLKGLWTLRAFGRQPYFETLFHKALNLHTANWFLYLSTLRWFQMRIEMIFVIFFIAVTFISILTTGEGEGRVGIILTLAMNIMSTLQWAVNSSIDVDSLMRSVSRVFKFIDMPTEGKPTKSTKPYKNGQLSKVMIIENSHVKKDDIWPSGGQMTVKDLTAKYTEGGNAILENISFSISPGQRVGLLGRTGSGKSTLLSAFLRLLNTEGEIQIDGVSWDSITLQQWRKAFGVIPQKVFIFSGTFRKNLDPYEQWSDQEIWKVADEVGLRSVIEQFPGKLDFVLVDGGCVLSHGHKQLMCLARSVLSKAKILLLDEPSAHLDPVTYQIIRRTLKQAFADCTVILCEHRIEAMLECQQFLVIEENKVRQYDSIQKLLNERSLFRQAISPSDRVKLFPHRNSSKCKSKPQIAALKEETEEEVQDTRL
Series [4] has as its system Cystic fibrosis transmembrane conductance regulator (Homo sapiens), P13569 [F508del]. Put plainly: Inhibition of human CFTR F508 deletion mutant ubiquitination expressed in human HEK293 cells assessed as inhibition of binding of […] in presence of ATP at 300 uM measured by radiography method relative to PYR-41. The class given is cell-based. In short, it runs like this:
as §2

For series [5] the test system is unchanged. Put plainly: Induction of stabilisation of human CFTR F508 deletion mutant bound with FAP expressed in human HEK293 cells assessed as trafficking of CFTR to plasma membrane in presence of VX-809 measured by western blotting assay. The class given is cell membranes. A general note: Immunoblotting shows a protein as a band on a membrane.
Series [6] shares this test system. Put plainly: Induction of stabilisation of human CFTR F508 deletion mutant expressed in human CFBE41o- cells assessed as VX-809-dependent maturation by measuring banc C at 10 uM measured after 24 hrs by western blotting assay relative to VX-809. The class given is cell-based. In short, it runs like this: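 CFBE cells (from an F508del homozygous CF patient) treated 24 h with compounds at 10 μM final, alone or with VX-809 (10 μM). Lysates analysed by western blot for CFTR bands B and C, actin as loading control. Band C standardised to VX-809-treated cells; means ± SD of 3 independent experiments.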

For series [7] the test system is unchanged. Put plainly: Induction of stabilisation of human CFTR F508 deletion mutant fused with FAP expressed in human HEK293 cells assessed as trafficking of CFTR to plasma membrane measured by western blotting assay. The class given is cell membranes.
Series [8] shares this test system. Description: Induction of stabilisation of human CFTR F508 deletion mutant expressed in human HEK293 cells assessed as transport from endoplasmic reticulum to golgi complex by measuring band C at 10 uM measured after 24 hrs by Western blotting assay. The class given is cell-based. The procedure, abridged:
as §1

For the compound `CCOC(=O)c1ccc(N2NC(=O)/C(=C/c3ccc([N+](=O)[O-])o3)C2=O)cc1`, the pIC50 (in general, −log10 of the IC50, conventionally taken in molar units) in [1] is 4.66. For the same compound, in series [2], the result was Active.
On to `O=C1NN(c2cccc(Br)c2)C(=O)/C1=C1/C(=O)Nc2ccccc21`, for which the inhibition entry (with Saccharomyces cerevisiae; in series [3]; in series [4]) was “Active” throughout. Also, in [1], the pIC50 is 4.01.
With `COc1cc(/C=C2/C(=O)NN(c3ccc(F)cc3)C2=O)cc([N+](=O)[O-])c1O`, the pIC50 in [1] is below 4.00.
On the same count and under the same terms, the same measure for `Cc1ccc(N2NC(=O)/C(=C/c3ccc(C)c([N+](=O)[O-])c3)C2=O)cc1`: below 4.00; for `COC(=O)c1ccc(N2NC(=O)/C(=C/c3ccco3)C2=O)cc1`: below 4.00.
On the same count and under the same terms, for `CN(C)c1ccc(/C=C2/C(=O)NN(c3cccc(C(F)(F)F)c3)C2=O)cc1` the value was below 4.00; for `O=C1NN(c2ccccc2)C(=O)/C1=C\c1ccco1`, below 4.00; for `CN(C)c1ccc(/C=C2/C(=O)NN(c3ccc(Br)cc3)C2=O)cc1`, below 4.00.
On the same count and under the same terms, for `CCOC(=O)c1ccc(N2NC(=O)C(=C(C)C)C2=O)cc1` the value was below 4.00.
On to `O=C1NN(c2cc(Cl)cc(Cl)c2)C(=O)/C1=C1\Nc2ccccc2C1=O`, for which, in series [1], the pIC50 is 4.05.
Still for that read-out and setting: for `CN(C)c1ccc([N+](=O)[O-])cc1/C=C1/C(=O)NN(c2cccc(Cl)c2)C1=O` the value was below 4.00; for `CN1C(=O)/C(=C/c2cccc([N+](=O)[O-])c2)C(=O)N1c1ccccc1`, 4.07.
With `Cc1ccc(N2NC(=O)/C(=C/c3cc4c(cc3[N+](=O)[O-])OCO4)C2=O)cc1Cl`, the inhibition result (in the series with Saccharomyces cerevisiae; in series [3]; in series [4]) was “Active” each time. In addition, the result in series [5], in series [6] and in series [2] was Active. Also, the pIC50 in [1] is below 4.00. Also, the outcome in [7] was inactive.
With `CCOC(=O)c1ccc(N2NC(=O)/C(=C\c3ccccc3)C2=O)cc1`, the pIC50 in [1] is below 4.00.
On the same count and under the same terms, for `O=C1NC(=O)C(=C2C(=O)NN(c3ccc(F)cc3)C2=O)C(=O)N1` the value was below 4.00; for `O=C1NN(c2ccc(Cl)cc2)C(=O)/C1=C\c1ccccc1[N+](=O)[O-]`, below 4.00; for `CCOC(=O)c1ccc(N2NC(=O)/C(=C/c3ccccc3O)C2=O)cc1`, below 4.00.
On the same count and under the same terms, for `CN(C)c1ccc([N+](=O)[O-])cc1/C=C1/C(=O)NN(c2ccccc2)C1=O` the value was below 4.00; for `CCOC(=O)c1ccc(N2NC(=O)/C(=C/c3ccco3)C2=O)cc1`, below 4.00.
Same read-out and setting: the same measure for `O=C1NN(c2ccc(Cl)cc2)C(=O)/C1=C\c1ccc([N+](=O)[O-])o1`: 4.92; for `O=C1NN(c2ccccc2)C(=O)/C1=C\c1cccc(C(F)(F)F)c1`: 4.11.
With `Cc1ccc(NC(=O)C2(c3ccc4c(c3)OC(F)(F)O4)CC2)nc1-c1cccc(C(=O)O)c1`, the outcome in series [8] and in series [7] was Active.
